Columns and labels:
Assay type in all cases: cell-based
[1] = biological target: 5'-AMP-activated protein kinase catalytic subunit alpha-1 (Homo sapiens) (UniProt Q13131); assay: Inhibition of AMPKa1 in human SKCO1 cells at 1 uM after 4 hrs using biotin labeled DLKPENVLLDAHMNAK probe by mass-spectrometric analysis relative to control
Summary of the method: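 Live SK-CO-1 cells were treated 4 h with compound at 1 μM or DMSO, then lysed. Lysates were labeled with a lysine-reactive ATP/ADP-biotin probe and analysed by mass spectrometry. Percent inhibition is the loss of probe-dependent recovery of the kinase peptide relative to DMSO.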

[2] = biological target: Aurora kinase B (Homo sapiens) (UniProt Q96GD4); assay: Inhibition of AurB in human SKCO1 cells at 1 uM after 4 hrs using biotin labeled SHFIVALKVLFK probe by mass-spectrometric analysis relative to control
[3] = biological target: Mitogen-activated protein kinase kinase kinase 4 (Homo sapiens) (UniProt Q9Y6R4); assay: Inhibition of MAP3K4 in human SKCO1 cells at 1 uM after 4 hrs using biotin labeled DIKGANIFLTSSGLIK probe by mass-spectrometric analysis relative to control
[4] = biological target: Ribosomal protein S6 kinase (Homo sapiens) (UniProt P51812+Q9UBS0+O75676+Q15349+O75582+P23443+Q9UK32+Q15418); assay: Inhibition of p70S6K in human SKCO1 cells at 1 uM after 4 hrs using biotin labeled DLKPENIMLNHQGHVK probe by mass-spectrometric analysis relative to control
Summary of the method: (§1)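 Live SK-CO-1 cells exposed to compound at 1 μM or DMSO for 4 h (KiNativ). Lysates then labeled with lysine-reactive ATP/ADP-biotin probe, and probe-labeled kinase peptides quantified by mass spectrometry. Percent inhibition of probe-dependent recovery calculated relative to DMSO-treated cells.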

[5] = biological target: Cyclin-dependent kinase 18 (Homo sapiens) (UniProt Q07002); assay: Inhibition of PCTAIRE3 in human SKCO1 cells at 1 uM after 4 hrs using biotin labeled SKLTENLVALKEIR probe by mass-spectrometric analysis relative to control; summary of the method: as §1
[6] = biological target: 1-phosphatidylinositol 3-phosphate 5-kinase (Homo sapiens) (UniProt Q9Y2I7); assay: Inhibition of PIP5K3 in human SKCO1 cells at 1 uM after 4 hrs using biotin labeled GGKSGAAFYATEDDRFILK probe by mass-spectrometric analysis relative to control; summary of the method: as §1
[7] = biological target: Serine/threonine-protein kinase PRP4 homolog (Homo sapiens) (UniProt Q13523); assay: Inhibition of PRP4 in human SKCO1 cells at 1 uM after 4 hrs using biotin labeled CNILHADIKPDNILVNESK probe by mass-spectrometric analysis relative to control; summary of the method: as §1
[8] = biological target: T1, Non-receptor tyrosine-protein kinase TNK1 (Homo sapiens) (UniProt Q13470); assay: Inhibition of TNK1 in human SKCO1 cells at 1 uM after 4 hrs using biotin labeled SVPVAVKSLR probe by mass-spectrometric analysis relative to control; summary of the method: as §1
T1 sequence (whole entry): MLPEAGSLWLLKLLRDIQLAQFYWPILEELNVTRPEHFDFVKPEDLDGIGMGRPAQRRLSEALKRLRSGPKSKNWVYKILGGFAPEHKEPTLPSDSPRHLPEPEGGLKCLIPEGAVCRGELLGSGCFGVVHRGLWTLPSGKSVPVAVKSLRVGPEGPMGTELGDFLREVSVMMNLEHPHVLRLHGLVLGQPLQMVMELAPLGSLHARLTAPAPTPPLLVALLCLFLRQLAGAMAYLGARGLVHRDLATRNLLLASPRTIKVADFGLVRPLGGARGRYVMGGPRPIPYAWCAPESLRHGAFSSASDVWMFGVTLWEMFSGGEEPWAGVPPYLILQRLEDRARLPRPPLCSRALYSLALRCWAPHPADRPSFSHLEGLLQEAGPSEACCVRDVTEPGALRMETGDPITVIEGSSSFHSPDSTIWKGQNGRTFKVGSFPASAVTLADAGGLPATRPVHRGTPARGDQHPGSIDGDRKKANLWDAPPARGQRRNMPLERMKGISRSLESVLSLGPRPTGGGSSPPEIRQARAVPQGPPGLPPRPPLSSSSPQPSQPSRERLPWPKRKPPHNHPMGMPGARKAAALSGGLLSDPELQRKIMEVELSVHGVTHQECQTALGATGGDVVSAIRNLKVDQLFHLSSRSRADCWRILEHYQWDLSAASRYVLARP

[9] = biological target: T2, Dual specificity protein kinase TTK (Homo sapiens) (UniProt P33981); assay: Inhibition of TTK in human SKCO1 cells at 1 uM after 4 hrs using biotin labeled NMLEAVHTIHQHGIVHSDLKPANFLIDGMLK probe by mass-spectrometric analysis relative to control; summary of the method: as §1
T2 sequence (whole entry): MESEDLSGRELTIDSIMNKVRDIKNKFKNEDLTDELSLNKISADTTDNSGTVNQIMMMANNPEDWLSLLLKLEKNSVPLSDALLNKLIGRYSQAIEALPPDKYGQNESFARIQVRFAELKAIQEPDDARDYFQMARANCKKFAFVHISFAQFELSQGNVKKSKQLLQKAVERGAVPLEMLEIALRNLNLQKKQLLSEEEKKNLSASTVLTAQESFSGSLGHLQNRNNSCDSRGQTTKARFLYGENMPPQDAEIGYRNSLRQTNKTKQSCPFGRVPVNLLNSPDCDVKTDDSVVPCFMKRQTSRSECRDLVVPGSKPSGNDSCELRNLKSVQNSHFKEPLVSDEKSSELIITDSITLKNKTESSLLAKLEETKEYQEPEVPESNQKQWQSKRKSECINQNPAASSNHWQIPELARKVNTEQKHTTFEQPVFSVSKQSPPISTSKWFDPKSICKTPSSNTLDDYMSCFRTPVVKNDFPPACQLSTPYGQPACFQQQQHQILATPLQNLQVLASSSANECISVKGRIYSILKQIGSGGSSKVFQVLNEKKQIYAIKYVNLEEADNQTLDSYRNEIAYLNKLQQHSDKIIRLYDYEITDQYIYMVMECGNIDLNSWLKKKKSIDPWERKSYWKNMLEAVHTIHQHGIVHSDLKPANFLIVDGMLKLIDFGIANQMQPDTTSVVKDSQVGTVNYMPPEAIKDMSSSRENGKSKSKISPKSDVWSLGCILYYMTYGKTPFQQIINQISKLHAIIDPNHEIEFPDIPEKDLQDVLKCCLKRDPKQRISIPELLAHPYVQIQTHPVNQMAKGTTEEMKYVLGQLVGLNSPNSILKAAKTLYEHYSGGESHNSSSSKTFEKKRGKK

[10] = biological target: Serine/threonine-protein kinase 32C (Homo sapiens) (UniProt Q86UX6); assay: Inhibition of YANK3 in human SKCO1 cells at 1 uM after 4 hrs using biotin labeled DVKPDNILLDER probe by mass-spectrometric analysis relative to control; summary of the method: as §1
Chain of Serine/threonine-protein kinase 32C (Homo sapiens) (Q86UX6 whole entry): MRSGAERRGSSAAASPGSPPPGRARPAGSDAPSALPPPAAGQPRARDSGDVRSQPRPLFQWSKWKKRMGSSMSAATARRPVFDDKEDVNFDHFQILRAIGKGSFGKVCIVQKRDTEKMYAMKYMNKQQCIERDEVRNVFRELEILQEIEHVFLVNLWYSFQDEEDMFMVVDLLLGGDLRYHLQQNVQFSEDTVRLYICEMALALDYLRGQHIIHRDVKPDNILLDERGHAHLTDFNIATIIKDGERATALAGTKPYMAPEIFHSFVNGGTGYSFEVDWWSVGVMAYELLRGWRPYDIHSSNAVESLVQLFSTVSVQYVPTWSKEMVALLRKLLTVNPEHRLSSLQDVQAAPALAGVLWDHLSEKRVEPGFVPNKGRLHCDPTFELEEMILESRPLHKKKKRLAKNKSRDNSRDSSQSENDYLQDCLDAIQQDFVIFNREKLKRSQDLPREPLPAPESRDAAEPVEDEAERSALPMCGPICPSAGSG

Chain of Cyclin-dependent kinase 18 (Homo sapiens) (Q07002 whole entry): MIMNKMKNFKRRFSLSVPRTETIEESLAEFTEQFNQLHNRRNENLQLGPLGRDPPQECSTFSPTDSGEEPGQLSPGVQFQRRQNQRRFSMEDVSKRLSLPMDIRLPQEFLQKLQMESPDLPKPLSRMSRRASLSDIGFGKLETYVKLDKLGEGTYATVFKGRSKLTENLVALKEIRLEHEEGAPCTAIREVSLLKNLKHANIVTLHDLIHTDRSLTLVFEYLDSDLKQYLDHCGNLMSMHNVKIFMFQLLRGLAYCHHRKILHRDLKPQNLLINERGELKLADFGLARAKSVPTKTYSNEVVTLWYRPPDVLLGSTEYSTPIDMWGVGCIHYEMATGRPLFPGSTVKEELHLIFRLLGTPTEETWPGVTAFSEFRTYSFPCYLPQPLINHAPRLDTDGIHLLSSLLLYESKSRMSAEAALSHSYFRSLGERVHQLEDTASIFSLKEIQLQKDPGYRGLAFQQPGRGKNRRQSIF
Chain of Serine/threonine-protein kinase PRP4 homolog (Homo sapiens) (Q13523 whole entry): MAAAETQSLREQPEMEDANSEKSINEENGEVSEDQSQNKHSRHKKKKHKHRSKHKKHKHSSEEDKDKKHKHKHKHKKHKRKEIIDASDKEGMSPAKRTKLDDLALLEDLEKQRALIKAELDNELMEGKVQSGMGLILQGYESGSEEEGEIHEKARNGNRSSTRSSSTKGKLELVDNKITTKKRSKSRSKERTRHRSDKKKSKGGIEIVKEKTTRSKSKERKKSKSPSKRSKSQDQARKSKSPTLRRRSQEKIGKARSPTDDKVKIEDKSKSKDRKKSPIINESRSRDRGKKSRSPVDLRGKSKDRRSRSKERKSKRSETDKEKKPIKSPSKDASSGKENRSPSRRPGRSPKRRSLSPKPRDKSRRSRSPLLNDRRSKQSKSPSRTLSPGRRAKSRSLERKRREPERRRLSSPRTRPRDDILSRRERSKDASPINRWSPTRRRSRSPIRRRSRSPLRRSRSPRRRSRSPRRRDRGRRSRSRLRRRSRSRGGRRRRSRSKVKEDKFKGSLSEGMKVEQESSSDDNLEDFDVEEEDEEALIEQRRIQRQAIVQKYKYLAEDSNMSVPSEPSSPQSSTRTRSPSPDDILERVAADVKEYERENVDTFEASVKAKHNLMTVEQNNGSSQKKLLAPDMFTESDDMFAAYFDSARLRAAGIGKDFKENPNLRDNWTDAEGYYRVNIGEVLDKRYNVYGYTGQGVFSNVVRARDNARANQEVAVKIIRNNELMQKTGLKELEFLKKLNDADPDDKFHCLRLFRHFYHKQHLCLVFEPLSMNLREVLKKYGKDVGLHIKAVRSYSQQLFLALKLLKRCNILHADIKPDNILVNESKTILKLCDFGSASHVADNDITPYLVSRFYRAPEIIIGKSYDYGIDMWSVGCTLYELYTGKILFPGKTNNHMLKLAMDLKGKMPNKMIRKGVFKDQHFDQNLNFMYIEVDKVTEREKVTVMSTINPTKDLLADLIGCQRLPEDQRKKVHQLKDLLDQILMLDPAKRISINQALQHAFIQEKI
Chain of Aurora kinase B (Homo sapiens) (Q96GD4 whole entry): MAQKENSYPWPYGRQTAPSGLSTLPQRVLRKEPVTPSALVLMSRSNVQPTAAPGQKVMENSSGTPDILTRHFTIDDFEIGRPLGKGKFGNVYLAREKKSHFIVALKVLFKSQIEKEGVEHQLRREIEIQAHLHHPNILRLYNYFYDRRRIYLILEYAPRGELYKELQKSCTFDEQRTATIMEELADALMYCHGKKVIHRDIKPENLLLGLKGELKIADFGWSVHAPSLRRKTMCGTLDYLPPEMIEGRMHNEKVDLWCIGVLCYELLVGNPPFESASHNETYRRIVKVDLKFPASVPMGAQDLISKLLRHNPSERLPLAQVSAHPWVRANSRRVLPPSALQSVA
Chain of 1-phosphatidylinositol 3-phosphate 5-kinase (Homo sapiens) (Q9Y2I7 whole entry): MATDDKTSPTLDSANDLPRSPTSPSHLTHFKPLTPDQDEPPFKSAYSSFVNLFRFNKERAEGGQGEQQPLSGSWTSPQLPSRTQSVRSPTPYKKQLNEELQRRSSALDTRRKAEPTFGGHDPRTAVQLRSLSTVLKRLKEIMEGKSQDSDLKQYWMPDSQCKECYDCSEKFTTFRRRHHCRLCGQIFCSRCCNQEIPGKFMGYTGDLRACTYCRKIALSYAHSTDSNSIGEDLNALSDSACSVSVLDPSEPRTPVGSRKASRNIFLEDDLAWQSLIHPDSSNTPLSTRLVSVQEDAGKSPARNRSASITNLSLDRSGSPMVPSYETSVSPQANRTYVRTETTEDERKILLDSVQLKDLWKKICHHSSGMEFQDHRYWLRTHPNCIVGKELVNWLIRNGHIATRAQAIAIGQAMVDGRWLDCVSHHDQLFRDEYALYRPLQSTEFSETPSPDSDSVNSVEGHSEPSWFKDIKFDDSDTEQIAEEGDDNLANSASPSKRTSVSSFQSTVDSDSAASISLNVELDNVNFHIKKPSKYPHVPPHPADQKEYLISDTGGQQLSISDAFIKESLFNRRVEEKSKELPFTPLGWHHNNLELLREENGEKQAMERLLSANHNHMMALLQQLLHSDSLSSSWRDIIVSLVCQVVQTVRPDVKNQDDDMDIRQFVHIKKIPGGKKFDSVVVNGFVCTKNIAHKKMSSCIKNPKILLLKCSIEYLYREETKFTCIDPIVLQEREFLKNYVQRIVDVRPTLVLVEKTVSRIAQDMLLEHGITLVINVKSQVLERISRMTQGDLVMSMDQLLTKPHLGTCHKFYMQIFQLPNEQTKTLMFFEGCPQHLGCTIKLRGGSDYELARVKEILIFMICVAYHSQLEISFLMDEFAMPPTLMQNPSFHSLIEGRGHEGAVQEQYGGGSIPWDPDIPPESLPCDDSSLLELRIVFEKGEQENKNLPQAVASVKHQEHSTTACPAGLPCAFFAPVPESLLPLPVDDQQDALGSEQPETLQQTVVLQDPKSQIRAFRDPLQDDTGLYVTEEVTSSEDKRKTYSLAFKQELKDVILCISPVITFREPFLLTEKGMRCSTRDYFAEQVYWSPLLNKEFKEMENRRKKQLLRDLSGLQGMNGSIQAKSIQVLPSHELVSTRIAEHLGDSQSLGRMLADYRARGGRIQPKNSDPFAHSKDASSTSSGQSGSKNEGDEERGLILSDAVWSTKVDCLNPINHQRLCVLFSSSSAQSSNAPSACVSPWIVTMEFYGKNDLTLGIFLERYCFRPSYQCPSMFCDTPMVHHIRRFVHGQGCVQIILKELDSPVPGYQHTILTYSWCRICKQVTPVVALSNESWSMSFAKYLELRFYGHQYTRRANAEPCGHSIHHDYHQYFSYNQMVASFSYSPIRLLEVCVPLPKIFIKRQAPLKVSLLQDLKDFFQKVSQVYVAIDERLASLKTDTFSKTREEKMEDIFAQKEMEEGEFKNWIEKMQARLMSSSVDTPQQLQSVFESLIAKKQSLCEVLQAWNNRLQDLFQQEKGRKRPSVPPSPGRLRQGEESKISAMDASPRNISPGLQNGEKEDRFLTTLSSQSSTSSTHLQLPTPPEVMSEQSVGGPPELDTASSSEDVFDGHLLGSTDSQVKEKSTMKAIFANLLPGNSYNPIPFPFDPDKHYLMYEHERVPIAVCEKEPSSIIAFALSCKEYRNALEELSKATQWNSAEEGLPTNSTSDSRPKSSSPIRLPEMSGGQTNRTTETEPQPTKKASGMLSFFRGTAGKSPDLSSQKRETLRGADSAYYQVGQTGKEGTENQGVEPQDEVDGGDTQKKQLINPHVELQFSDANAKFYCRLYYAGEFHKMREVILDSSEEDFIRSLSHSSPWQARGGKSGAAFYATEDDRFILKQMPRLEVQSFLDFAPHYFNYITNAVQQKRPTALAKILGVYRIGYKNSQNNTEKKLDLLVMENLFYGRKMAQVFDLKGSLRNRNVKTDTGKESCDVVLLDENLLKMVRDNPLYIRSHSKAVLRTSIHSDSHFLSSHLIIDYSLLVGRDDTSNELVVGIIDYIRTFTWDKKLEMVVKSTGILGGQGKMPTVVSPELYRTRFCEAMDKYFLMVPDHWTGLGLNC
Chain of 5'-AMP-activated protein kinase catalytic subunit alpha-1 (Homo sapiens) (Q13131 whole entry, looked up): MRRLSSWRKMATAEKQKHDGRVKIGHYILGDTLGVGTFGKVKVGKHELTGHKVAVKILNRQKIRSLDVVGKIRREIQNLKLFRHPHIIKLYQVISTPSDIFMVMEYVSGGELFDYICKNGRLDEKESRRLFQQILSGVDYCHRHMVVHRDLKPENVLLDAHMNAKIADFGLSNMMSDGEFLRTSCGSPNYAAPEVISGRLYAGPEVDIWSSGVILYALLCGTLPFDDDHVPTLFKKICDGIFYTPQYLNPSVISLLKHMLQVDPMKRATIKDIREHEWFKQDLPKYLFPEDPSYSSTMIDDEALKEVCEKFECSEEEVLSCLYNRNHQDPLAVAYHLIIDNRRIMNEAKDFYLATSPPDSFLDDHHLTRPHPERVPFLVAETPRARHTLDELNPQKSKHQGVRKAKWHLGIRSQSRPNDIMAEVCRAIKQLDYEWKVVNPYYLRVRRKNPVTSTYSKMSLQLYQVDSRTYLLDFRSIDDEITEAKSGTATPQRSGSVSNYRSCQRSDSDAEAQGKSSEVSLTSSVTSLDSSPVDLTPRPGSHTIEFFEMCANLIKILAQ

SMILES	inhibition [1] [%]	inhibition [2] [%]	inhibition [3] [%]	inhibition [4] [%]	inhibition [5] [%]	inhibition [6] [%]	inhibition [7] [%]	inhibition [8] [%]	inhibition [9] [%]	inhibition [10] [%]
COc1cc(O)c2c(c1)/C=C/C[C@H](O)[C@H](O)C(=O)/C=C\C[C@H](C)OC2=O	33.6	58.1	17.8	45.5	21.2	64.9	15.4	13.9	32.5	-1.6
C=CC(=O)Nc1ccccc1Nc1nc(Nc2ccc(N3CCN(C)CC3)cc2)ncc1Cl	76	94.4	63.3	16.3	3.7	61.5	32.7	98.3	40.6	-0.3
C=CC(=O)Nc1ccccc1Oc1nc(Nc2cnn(CCOC)c2)ncc1Cl	0.2	65.4	12.9	14.3	21.9	54.1	18.7	48.3	25.4	9.3
